Screens from PubChem.
A selection: hits, their analogues and other compounds. The true share with any hit is near 1.5%.
NRP1-CendR mod: modulators of CendR peptide binding to NRP-1, primary screen, biochemical, fluorescence polarization, uHTS; actives 0.85% (n = 360,000); AID 602438, 2012; FAM-RPARPAR peptide binding to NRP-1; inhibition, % at 25 µM;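 active means inhibition or corrected inhibition above about 18%, plus a signal ratio from 0.5 to 1.5, limit read from the data, passing the limit was not always enough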
DAGLB inhibitor: DAGLB lipase inhibitors, primary screen, biochemical, fluorescence, HTS; HEK293T DAGLB membrane lysate, EnzChek fluorogenic substrate; AID 504411, 2011; Diacylglycerol lipase-beta (Homo sapiens), Q8NCG7; actives 0.059% (n = 340,000); inhibition, % at 5.17 µM; in the data active means inhibition above about 34%;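 further: 0% = enzyme with vehicle and 100% = wells lacking enzyme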
Target sequence (Q8NCG7 whole entry, looked up): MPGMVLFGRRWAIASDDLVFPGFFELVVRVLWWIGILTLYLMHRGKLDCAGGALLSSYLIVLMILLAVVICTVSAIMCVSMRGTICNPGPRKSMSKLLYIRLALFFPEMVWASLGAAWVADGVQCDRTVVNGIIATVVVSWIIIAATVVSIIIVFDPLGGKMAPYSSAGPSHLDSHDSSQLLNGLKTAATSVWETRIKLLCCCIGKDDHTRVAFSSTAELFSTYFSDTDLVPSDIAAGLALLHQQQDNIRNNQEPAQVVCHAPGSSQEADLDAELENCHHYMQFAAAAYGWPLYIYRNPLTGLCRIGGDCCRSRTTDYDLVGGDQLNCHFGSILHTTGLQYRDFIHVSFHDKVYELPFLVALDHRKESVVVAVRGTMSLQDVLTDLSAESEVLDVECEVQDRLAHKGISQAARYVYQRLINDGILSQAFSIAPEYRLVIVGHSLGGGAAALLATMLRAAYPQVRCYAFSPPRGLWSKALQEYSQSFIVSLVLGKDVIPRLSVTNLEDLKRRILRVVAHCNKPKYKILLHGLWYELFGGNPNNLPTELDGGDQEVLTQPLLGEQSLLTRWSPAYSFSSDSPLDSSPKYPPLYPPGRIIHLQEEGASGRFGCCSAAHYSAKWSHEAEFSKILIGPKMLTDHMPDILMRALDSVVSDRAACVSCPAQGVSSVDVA
UCH37 DUB inh: inhibitors of human UCH37 deubiquitinase, primary screen, biochemical, Ub-AMC cleavage, fluorescence; purified proteasome/UCH37; inhibition, % (no concentration beside the values); actives 0.33% (n = 330,000); AID 588478, 2011;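 active means mean inhibition over replicate wells above about 20%, limit read from the data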;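 further: 0% = compound-free wells with enzyme and 100% = wells lacking proteasome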
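assay system = human UCH37 enzyme supplied as purified proteasome complex | amount = proteasome at 0.15 nM in the dispensed enzyme solution | schedule = 30 min compound-proteasome preincubation then 25 min substrate reaction, room temperature | measured by = fluorescence, ex 355 nm, em 460 nm | benchmarks = no-proteasome wells (full inhibition) and compound-free wells (no inhibition)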
Fh CTSL1 inh: Fasciola hepatica cathepsin L1 inhibitors, primary screen, counter-screen for PFM18AAP inhibitor project, biochemical, QFRET, fluorogenic peptide substrate | recombinant F. hepatica cathepsin L1, Z-Leu-Arg-MCA fluorescence | inhibition, % at 5.96 µM | actives 0.49% (n = 300,000);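 active means inhibition above the mean of all tested compounds plus 3 SD, set per screening campaign, cut at about 17% in these data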;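 further: 0% = plate median of test compound wells and 100% = 1 µM Z-Phe-Ala-diazomethylketone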
MT1-MMP act inh: blockers of MT1-MMP proenzyme processing, primary screen, HT1080 RFP-PRO-GFP cells, GFP/RFP fluorescence. GFP/RFP ratio fluorescence, overnight; percent of plate control window, DMSO zero. GFP/RFP ratio change, % at 20 µM. Matrix metalloproteinase-14 (Homo sapiens), P50281. actives 0.061% (n = 360,000);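 active means GFP/RFP ratio change of at least 30% with cell ATP level not reduced by more than half and red fluorescence within 50% of control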
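Assay system: HT1080 RFP-PRO-GFP cells. Benchmarks: DMSO vehicle wells and RFP-L50D-GFP reporter cell wells. Times: overnight cell settling, then overnight compound exposure, 37 °C, 5% CO2. Compound: 20 µM single dose, 1% DMSO. Read-out basis: GFP/RFP fluorescence ratio.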
An asterisk follows results filed as active.

Results for O=[N+]([O-])c1ccccc1NN=C1CC2CC=CC12 (stereo not drawn) ?
UCH37 DUB inh: 2

How did COc1ccc(/C=N/NC(=O)c2ccccc2Cl)cc1CSc1nc2ccccc2s1 do in these assays?
NRP1-CendR mod: 31*; DAGLB inhibitor: -1; Fh CTSL1 inh: -1; MT1-MMP act inh: -3

Results for CC(=NNC(=O)c1ccc(NN=C(C)c2ccc(O)cc2)cc1)c1ccc(O)cc1 ?
UCH37 DUB inh: -49

How did COc1ccc(C(=O)c2no[n+]([O-])c2C(=O)c2ccc(OC)cc2)cc1 do in these assays?
NRP1-CendR mod: -14; DAGLB inhibitor: -5; UCH37 DUB inh: 8; Fh CTSL1 inh: 18*; MT1-MMP act inh: 2

How did Cc1ccc(N(CC(=O)N2CCN(C3CCCCC3)CC2)S(=O)(=O)c2cccnc2)cc1 do in these assays?
NRP1-CendR mod: -2; DAGLB inhibitor: 0; UCH37 DUB inh: 7; Fh CTSL1 inh: 18*; MT1-MMP act inh: 2

What do the screens show for `CCOc1cc(C=Nn2c(C)nc3ccccc3c2=O)ccc1O`?
UCH37 DUB inh: 8

What do the screens show for `NC(=S)NNC(=S)Nc1ccccc1`?
NRP1-CendR mod: 39*; DAGLB inhibitor: -4; UCH37 DUB inh: 2; Fh CTSL1 inh: 0; MT1-MMP act inh: 10

How did O=C(Oc1oc(-c2ccco2)nc1C=Nc1ccccc1)c1ccco1 do in these assays?
NRP1-CendR mod: -9; DAGLB inhibitor: 1; UCH37 DUB inh: -2; Fh CTSL1 inh: 20*; MT1-MMP act inh: 4

What do the screens show for `O=C(CNC(=O)c1ccc(S(=O)(=O)N2CCCC2)cc1)NN=Cc1ccc(F)cc1`?
UCH37 DUB inh: 3

What do the screens show for `COC1=CC(=O)c2nc(Cl)ccc2C1=O`?
NRP1-CendR mod: 26*; MT1-MMP act inh: -39

What do the screens show for `C[C@]12C(=O)N(c3ccc(F)cc3)C(=O)N1[C@@H]1c3ccccc3OC[C@@H]1[C@H]2c1ccccc1`?
NRP1-CendR mod: 3; DAGLB inhibitor: -5; UCH37 DUB inh: 2; Fh CTSL1 inh: 0; MT1-MMP act inh: -6

What do the screens show for `CC(CC(=O)Nc1cccc2c1CCCC2)=NNC(=O)c1ccccc1N`?
UCH37 DUB inh: -190

What do the screens show for `COc1cc(C(c2oc(CO)cc(=O)c2O)c2oc(CO)cc(=O)c2O)cc(OC)c1OC`?
NRP1-CendR mod: 10; DAGLB inhibitor: -1; UCH37 DUB inh: 3; Fh CTSL1 inh: 51*; MT1-MMP act inh: 2

Results for Cc1ccc(C(=O)N2CCN(C34CC5CC(CC(C5)C3)C4)CC2)o1 ?
NRP1-CendR mod: 25*; DAGLB inhibitor: 0; UCH37 DUB inh: 3; Fh CTSL1 inh: -1; MT1-MMP act inh: 0

What do the screens show for `O=C(Nc1ccc(Br)cc1)C1Cc2ccccc2OC1=NO` (stereo not drawn)?
UCH37 DUB inh: 6

How did Brc1ccc(C=NNc2ncnc3c2cnn3Cc2ccccc2)cc1 do in these assays?
UCH37 DUB inh: -2

Results for CC(C)CC(C(=O)Nn1cnnc1)N1C(=O)c2ccccc2C1=O (stereo not drawn) ?
NRP1-CendR mod: -3; DAGLB inhibitor: 2; UCH37 DUB inh: 4; Fh CTSL1 inh: 23*; MT1-MMP act inh: 6

Results for CC1(C)c2ccccc2C(=O)c2ccccc21 ?
NRP1-CendR mod: 34*; DAGLB inhibitor: -3; UCH37 DUB inh: 0; MT1-MMP act inh: 8

Results for COc1ccc(C=NOC(=O)Nc2ccc(Cl)cc2)c(OC)c1 ?
UCH37 DUB inh: 1

What do the screens show for `COC(=O)c1ccc(C=NNc2nc(N3CCCCC3)nc(N3CCCCC3)n2)cc1`?
UCH37 DUB inh: 0

Results for O=C(CSc1nc2ccccc2[nH]1)NN=C/C=C\c1ccccc1[N+](=O)[O-] ?
UCH37 DUB inh: 2

Results for C(=NN1CCOCC1)c1ccsc1 ?
UCH37 DUB inh: 0

Results for CCOc1ccc(CCNC(=O)c2nccnc2C(=O)O)cc1OCC ?
NRP1-CendR mod: 13; DAGLB inhibitor: -1; UCH37 DUB inh: 5; Fh CTSL1 inh: -3; MT1-MMP act inh: 0

How did CCn1c(SCC(=O)NCCOc2ccccc2)nc2ccccc2c1=O do in these assays?
NRP1-CendR mod: -8; DAGLB inhibitor: 1; UCH37 DUB inh: 28*; Fh CTSL1 inh: -1; MT1-MMP act inh: -1

How did CN(C)CCN(C(=O)c1ccc2c(c1)OCCO2)c1nc2cc3c(cc2s1)OCO3 do in these assays?
NRP1-CendR mod: 25*; DAGLB inhibitor: -1; UCH37 DUB inh: 3; Fh CTSL1 inh: 1; MT1-MMP act inh: -3

How did O=C(NCc1ccccc1)c1ccc(N2CCC3(CC2)CC(c2ccc(Cl)cc2)=NO3)c([N+](=O)[O-])c1 do in these assays?
NRP1-CendR mod: 31*; DAGLB inhibitor: 5; UCH37 DUB inh: -2; Fh CTSL1 inh: -6; MT1-MMP act inh: 0

How did S=C(NN=C1CCc2ccccc21)NC1CCCCC1 do in these assays?
UCH37 DUB inh: 0

What do the screens show for `Clc1ccc(NN=Cc2cccnc2)cc1`?
UCH37 DUB inh: 8

What do the screens show for `O=S1(=O)CCOCCCN1Cc1ccc(Cl)cc1`?
NRP1-CendR mod: 24*; DAGLB inhibitor: 1; UCH37 DUB inh: 3; Fh CTSL1 inh: -3; MT1-MMP act inh: 0

What do the screens show for `CC(=O)OC1CC2(C)C(=NO)CCC2C2CCc3cc(O)ccc3C12` (stereo not drawn)?
UCH37 DUB inh: -3

Results for CC(C)n1nnnc1SCC(=O)NNC(=O)C1CCCCC1 ?
NRP1-CendR mod: -6; DAGLB inhibitor: 6; UCH37 DUB inh: 1; Fh CTSL1 inh: 27*; MT1-MMP act inh: 1

How did CC(C)(C)C(C(=O)Oc1ccccc1)c1ccccc1 (stereo not drawn) do in these assays?
NRP1-CendR mod: 4; DAGLB inhibitor: -4; UCH37 DUB inh: 24*; MT1-MMP act inh: 1
